The Papp B→A is how fast a substance crosses the layer from the basolateral side. What is called Papp A→B is how fast a substance crosses the layer from the apical side. As usually defined, the Tmax is the time from dosing to the highest level. One may read the IC50 as the concentration needed to halve the response being measured. In general, Cmax refers to the maximum level reached in the sampled fluid or tissue. One may read the bioavailability as the share of a dose that reaches the circulation, judged against a reference dose that is usually intravenous.

We go through 1 compound from ChEMBL document CHEMBL3779801, “Discovery of the Selective CYP17A1 Lyase Inhibitor BMS-351 for the Treatment of Prostate Cancer” (ACS Med Chem Lett, 2016).

A short description of data set [1]: Intrinsic permeability from basolateral to apical side in human Caco2 cells. The settings on record: Caco-2. The format is ADME, cell-based.
The nature of data set [2]: Intrinsic permeability from apical to basolateral side in human Caco2 cells. The format is ADME, cell-based. Conditions: Caco-2. A general note: Caco-2 monolayers are a common model of the intestinal barrier.
Data set [3] addresses T1, Steroid 17-alpha-hydroxylase/17,20 lyase (Macaca fascicularis, UniProt Q2XVA1).
T1 sequence (Q2XVA1 whole entry): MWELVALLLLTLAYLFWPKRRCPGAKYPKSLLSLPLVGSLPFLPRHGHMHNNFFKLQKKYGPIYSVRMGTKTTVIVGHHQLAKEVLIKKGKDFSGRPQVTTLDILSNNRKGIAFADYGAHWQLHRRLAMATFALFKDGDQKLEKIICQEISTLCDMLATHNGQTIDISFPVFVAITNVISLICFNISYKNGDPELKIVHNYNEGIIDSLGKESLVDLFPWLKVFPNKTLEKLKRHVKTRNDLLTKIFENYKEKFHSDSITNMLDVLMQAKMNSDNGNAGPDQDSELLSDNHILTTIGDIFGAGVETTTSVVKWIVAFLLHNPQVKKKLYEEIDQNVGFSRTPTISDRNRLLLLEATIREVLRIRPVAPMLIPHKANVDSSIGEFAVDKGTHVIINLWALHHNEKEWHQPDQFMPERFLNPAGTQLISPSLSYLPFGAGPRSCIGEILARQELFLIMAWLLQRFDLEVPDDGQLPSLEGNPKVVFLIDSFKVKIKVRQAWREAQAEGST
The data set can be described thus: Selectivity ratio of cynomolgus monkey CYP17A1 hydroxylase activity using pregnenolone substrate to cynomolgus monkey CYP17A1 lyase activity using [3H]-hydroxypregnenolone substrate. The method in brief:
(§1)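 Hydroxylase and lyase activities were run with different enzyme preparations, so the hydroxylase/lyase ratios are estimates.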

Data set [4] can be described thus: Tmax in cynomolgus monkey plasma at 4 mg/kg, po after 0.25 to 45 hrs by LC-MS/MS analysis. Type of data set: ADME, organism-based, Macaca fascicularis. The method in brief:
(§2)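 Cynomolgus monkeys were dosed orally from a solution formulation. Plasma parameters are given as mean ± standard deviation.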

Data set [5] has as its system Cynomolgus monkey. The data set can be described thus: Ratio of Cmax to Cmean in cynomolgus monkey plasma at 4 mg/kg, po after 0.25 to 45 hrs by LC-MS/MS analysis. Conditions: in vivo. The format is ADME, organism-based, Macaca fascicularis.
In data set [6] the target is T2, Steroid 17-alpha-hydroxylase/17,20 lyase (Homo sapiens, UniProt P05093).
T2 sequence (P05093 whole entry): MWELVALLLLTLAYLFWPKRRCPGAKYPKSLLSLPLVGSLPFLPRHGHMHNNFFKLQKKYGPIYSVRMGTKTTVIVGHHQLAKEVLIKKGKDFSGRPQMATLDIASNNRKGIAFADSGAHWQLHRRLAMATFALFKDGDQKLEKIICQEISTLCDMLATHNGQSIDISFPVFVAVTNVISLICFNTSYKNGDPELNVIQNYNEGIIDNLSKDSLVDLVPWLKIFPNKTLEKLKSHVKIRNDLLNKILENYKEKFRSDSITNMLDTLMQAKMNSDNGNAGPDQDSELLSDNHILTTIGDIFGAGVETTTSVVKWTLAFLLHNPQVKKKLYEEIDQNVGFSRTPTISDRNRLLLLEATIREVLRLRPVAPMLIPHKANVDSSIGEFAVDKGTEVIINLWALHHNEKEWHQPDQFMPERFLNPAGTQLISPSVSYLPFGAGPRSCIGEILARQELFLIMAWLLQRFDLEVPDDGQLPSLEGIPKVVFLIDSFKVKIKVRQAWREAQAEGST
Nature of the data set: Selectivity ratio of human CYP17A1 hydroxylase activity expressed in Escherichia coli using pregnenolone substrate to human CYP17A1 lyase activity expressed in HEK293 cell microsomes using [3H]-hydroxypregnenolone substrate. An outline of the steps:
as §1

A short description of data set [7]: Inhibition of cynomolgus monkey CYP21A2 using hydroxy progesterone as substrate incubated for 120 mins by LC-MS method. More on the design: species or system Macaca fascicularis.
Data set [8] is described as follows: Cmax in cynomolgus monkey plasma at 4 mg/kg, po after 0.25 to 45 hrs by LC-MS/MS analysis. The format is ADME, organism-based, Macaca fascicularis. More on the design: dose 4 mg/kg, route oral. An outline of the steps:
as §2

Data set [9] is described as follows: Metabolic stability in mouse liver microsomes assessed as parent compound remaining at 0.5 uM incubated for 10 mins. The format is ADME. Conditions: read-out: Stability. The method in brief: (§3)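 Compound at 0.5 μM was incubated with human, mouse or cynomolgus liver microsomes for 10 min.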
In general terms: Liver microsomes are vesicles of endoplasmic reticulum, rich in cytochrome P450 enzymes.

Data set [10] is described as follows: Oral bioavailability in cynomolgus monkey plasma at 4 mg/kg after 0.25 to 45 hrs by LC-MS/MS analysis. Type of data set: ADME, organism-based, Macaca fascicularis. The method in brief: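 Oral bioavailability in cynomolgus monkey came from oral dosing of a solution formulation combined with a separate 2 mg/kg iv dose. Values are mean ± standard deviation.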

Data set [11] deals with T2, Steroid 17-alpha-hydroxylase/17,20 lyase. Nature of the data set: Inhibition of CYP17A1 in human adrenal microsomes using [3H]-pregnenolone as substrate incubated for 90 mins by scintillation proximity assay in presence of NADPH. Set-up: species or system Adrenal gland. For orientation: SPA uses beads or plates that emit light when radiolabelled molecules are held near them.

Data set [12] can be described thus: Tmax in one day castrated cynomolgus monkey at 1.5 mg/kg, po bid. The format is ADME, organism-based, Macaca fascicularis. Conditions: male, in vivo. The method in brief: (§4)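 Castrated cynomolgus monkeys were studied over one day with oral BID dosing at time 0 and 8 h. Plasma levels were sampled at set time points over 1–24 h and reported as average ± standard deviation in nM, n = 4.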

The nature of data set [13]: Volume of distribution at steady state in cynomolgus monkey plasma at 2 mg/kg, iv by LC-MS/MS analysis. Type of data set: ADME, organism-based, Macaca fascicularis. Conditions: read-out: Vdss. An outline of the steps: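 Cynomolgus monkeys were dosed intravenously. Plasma parameters are given as mean ± standard deviation.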
For data set [14], the target named is T1, Steroid 17-alpha-hydroxylase/17,20 lyase. Nature of the data set: Inhibition of CYP17A1 in cynomolgus monkey using [3H]-pregnenolone as substrate incubated for 45 mins by scintillation proximity assay in presence of NADPH.
Data set [15] is described as follows: Metabolic stability in human liver microsomes assessed as parent compound remaining at 0.5 uM incubated for 10 mins. Conditions: read-out: Stability. The format is ADME. An outline of the steps: as §3
The nature of data set [16]: Metabolic stability in cynomolgus monkey liver microsomes assessed as parent compound remaining at 0.5 uM incubated for 10 mins. The format is ADME, Macaca fascicularis. The settings on record: read-out: Stability. The method in brief:
as §3

The test system of data set [17] is Cynomolgus monkey. Nature of the data set: Free plasma concentration in cynomolgus monkey plasma at 1 mg/kg, po by LC-MS/MS analysis. Type of data set: ADME, organism-based, Macaca fascicularis. Conditions: in vivo.
Data set [18] concerns the target T1, Steroid 17-alpha-hydroxylase/17,20 lyase. The data set can be described thus: Inhibition of CYP17A1 in cynomolgus monkey adrenal microsomes using [3H]-pregnenolone as substrate incubated for 45 mins by scintillation proximity assay in presence of NADPH. More on the design: species or system Adrenal gland.
Data set [19] in a line: Tmax in one day castrated cynomolgus monkey at 1.5 mg/kg, po bid measured after second dose administered at 8 hrs. The format is ADME, organism-based, Macaca fascicularis. The settings on record: male, in vivo. An outline of the steps:
as §4

In data set [1], `Cc1ccncc1-c1cccc2c1ncn2CC(F)(F)F` showed an apparent permeability from basolateral to apical (Papp B→A) of 30 ×10⁻⁶ cm/s. The compound further registered an apical-to-basolateral permeability (Papp A→B) in [2] of 40 ×10⁻⁶ cm/s. The Selectivity ratio in data set [3] is reported as 11; in [6], 10. In addition, the time to peak (Tmax) in data set [4] was determined as 1.3 h; in [12], 1 h; in data set [19] it was 9.5 h. Further, the Ratio in data set [5] was 16. Further, the IC50 was over 7500 nM in data set [7], 20 nM in data set [11], 4 nM in data set [14] and 2 nM in data set [18]. This compound returned a maximum concentration (Cmax) in data set [8] of 3000 nM. Further, the results for the remaining at 10 min, 0.5 µM in data set [9], in data set [15] and in data set [16] were 66%, 90% and 83%, respectively. In addition, the bioavailability in [10] was 97%. In addition, the Vd in data set [13] was determined as 4.4 L/kg. Also, in [17], the “Cp(f)” value stood at 80 nM.
